Compound activity from PubChem BioAssay.
ALR inh – inhibitors of human sulfhydryl oxidase ALR; P55789; purified ALR, DTT oxidation, H2O2 HRP-luminol luminescence; inhibition, % (no concentration beside the values); 290,000 compounds, 3.8% hits; AID 485317;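 active = mean replicate inhibition above about 79%, with every replicate also reaching it, limit read from the data; inconclusive = only one of the two criteria met; inactive = mean below limit and not every replicate reaching it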
Target sequence (P55789 whole entry, looked up): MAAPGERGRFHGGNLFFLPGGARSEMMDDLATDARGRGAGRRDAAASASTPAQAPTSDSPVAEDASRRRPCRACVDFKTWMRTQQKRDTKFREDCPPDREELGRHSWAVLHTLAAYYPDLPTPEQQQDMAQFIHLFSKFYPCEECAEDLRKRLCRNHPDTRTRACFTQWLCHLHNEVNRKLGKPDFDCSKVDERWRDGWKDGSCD
T cell HTS – T cell immune modulation candidate. response (vesicle binding), % at 7 µM. AID 2052. 2C CD8+ T cell-vesicle binding, flow cytometry; hits give low values. 330,000 compounds, 0.068% hits;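 active = response, share of CD8 T cells binding vesicles, and their 90th percentile fluorescence all below set limits, cut at about 80% in these data, passing the limit was not always enough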;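 note: values below 100% mean blocked vesicle binding to the CD8+ T cells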
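Assay system: 2C TCR transgenic mouse naive CD8+ T cells, MACS-purified | Read-out: CD8+ gate FL2 mean fluorescence as % of same-row positive control | Signal: High-throughput flow cytometry with anti-B7-1 and anti-CD8 staining | Timing: Binding step 1.5 h, 37 °C, antibody labelling 20 min, ice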
N-glyco inh – blocks N-linked glycosylation in D54 reporter cells; 360,000 compounds, 0.23% hits; reporter increase, % at 12.5 µM; AID 588692; D54 ERlucT glycosylation luciferase reporter, 24 h; percent of 100 nM tunicamycin response;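 active = mean luciferase reporter signal, scaled so untreated is 0 and the glycosylation-blocking control 100, at or above a set limit in every replicate; inconclusive = mean reaches the limit but not every replicate does; inactive = mean below the limit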;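 note: luciferase carries N-glycosylation sites so blocking glycosylation raises the light; 0% = median of neutral control wells and 100% = median of 100 nM tunicamycin wells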
* hit, by the source's call; ? = inconclusive; / = not tested or not shown. This is one part of a sample in which hits are shown more often than they occur.

SMILES	ALR inh	T cell HTS	N-glyco inh
CCSc1ncc(/C=N/Nc2ccc(Cl)cc2)n1C	?	244	-6
Cc1cc(NS(=O)(=O)c2ccccc2)c(C)c(Cl)c1O	100*	239	-1
Cc1ccc2c(c1)[C@H]1[C@H](CO2)[C@H](c2ccccc2)[C@]2(C)C(=O)Nc3ccccc3C(=O)N12	-2	409	13
CCN(CC)c1ccc(/C=N/NC(=O)c2cccc(S(=O)(=O)N3CCOCC3)c2)c(O)c1	/	552	-11
NC(=S)NNc1ccc(Cl)c(Cl)c1	/	291	-1
O=C(NC(=O)c1ccccc1)OCCN1C(=O)c2ccccc2C1=O	-3	191	0
CCn1nc(C)cc1C(=O)N1CCCC(N2CCN(Cc3ccc4c(c3)OCO4)CC2)C1 (stereo not drawn)	1	91	0
COc1ccc(NC(=O)CSc2nc(O)cc(=O)n2-c2ccccc2OC)cc1	98*	199	0
COc1ccc(-c2cc(=O)c3cc(OC)ccc3o2)cc1	-1	348	-19
O=C(O)c1ccc(N/N=C/c2ccc(-c3ccccc3)cc2)cc1	/	/	-5
Cc1cc(C)nc(NS(=O)(=O)c2ccc(NC(=O)CSc3nc(-c4ccccc4)c(C#N)c(=O)[nH]3)cc2)n1	99*	287	-1
COc1ccc(/C=N/Nc2ccc(C(=O)O)cc2)cc1Br	99*	150	-17
S=C(N/N=C1\CCc2ccccc21)NC1CCCCC1	-2	138	-11
O=C(Nc1ccc2[nH]c(=O)[nH]c2c1)C(F)(F)F	-27	299	0
Cc1ccc(C)c(OCC(O)CN2CCCCC2C)c1 (stereo not drawn)	-1	130	0
O=C(N/N=C\c1cccc(Cl)c1)c1ccc(Cn2cccn2)o1	88*	604	0
Cc1cc(S(=O)(=O)Nc2c(C(=O)O)[nH]c3ccccc23)ccc1F	/	394	2
CC(C)(C(=O)N1CCC1(C)C(=O)NS(=O)(=O)c1cccc(C#N)c1)c1ccccc1 (stereo not drawn)	/	/	1
COc1ccccc1OCC(=O)Nc1ccc(S(=O)(=O)Nc2cc(C)on2)cc1	89*	246	4
Cc1nnc(SCC(=O)c2ccccc2F)n1Cc1ccccc1	94*	145	1
CN(C(=O)C1CCC(=O)N(Cc2ccccc2F)C1)C1CCOCC1 (stereo not drawn)	-1	232	2
CC1(C)Nc2ccccc2N(CC(=O)N2CCCCC2)C1=O	98*	468	2
O=C(NC1CC1)c1[nH]c(C(F)(F)F)nc1-c1ccccc1	/	/	1
O=S(=O)(c1ccc(Cl)s1)N1CCc2ccccc2C1	3	430	-3
COC(=O)c1ccc2nc(-c3ccc(S(C)(=O)=O)cc3)cn2c1	1	291	1
SMILES	ALR inh	T cell HTS	N-glyco inh
COc1ccc(NC(=O)CS(=O)(=O)Cc2nc(-c3ccc(C)cc3)oc2C)cc1	-2	160	3
c1ccc(CNc2nc(NCCc3ccncc3)c3sccc3n2)cc1	/	/	17
CC1CCN(C(=O)c2ccc(S(=O)(=O)Cc3cccc(F)c3)c([N+](=O)[O-])c2)CC1	-1	326	-6
Cc1ccc(S(=O)(=O)/N=C(\CCl)N2CCOCC2)cc1	97*	461	0
[O-]c1c[n+](-c2ccc(-[n+]3cc([O-])on3)cc2)no1	98*	608	1
CCC(C)n1c(=O)c2sccc2n2c(CCCC(=O)N3CCC(C(N)=O)CC3)nnc12 (stereo not drawn)	-2	504	1
O=C(Oc1ccc(Cl)cc1)N1CCCCC1	1	167	1
O=C(O)/C=C/C(=O)Nc1ccc(OCc2ccccc2)cc1	12	789	2
O=C(CSCc1ccccc1Cl)N/N=C/c1ccco1	-3	200	-2
Cn1nnnc1SCC(=O)NCc1cc([N+](=O)[O-])ccc1O	2	196	2
COc1cc(C(=O)Nc2ccc(N(C)C)cc2)c([N+](=O)[O-])cc1OC	89*	395	-1
CCc1ccc(NC(=O)[C@H](C)NC(=O)C2CCN(C(=O)[C@@H](N)Cc3ccccc3)CC2)cc1	-7	177	-2
O=S(=O)(c1cccnc1)N1CCCC(Nc2ccc(F)c(F)c2)C1 (stereo not drawn)	/	/	0
COc1ccccc1CN(C)C(=O)C1COc2ccccc2O1 (stereo not drawn)	100*	489	-2
CC(=O)c1ccccc1NC(=O)COC(=O)/C=C/c1ccc(C)o1	96*	193	1
CCOC(=O)c1c(C)oc2c1c1c(c3ccccc32)OCN(CCCC(=O)O)C1	91*	323	-1
c1ccc2c(c1)nc(N1CCOCC1)c1nncn12	-3	153	3
COc1ccc(OCc2cc(/C=N\NC(=O)c3ccccc3)ccc2OC)cc1	-6	248	17
Cc1ccc(S(=O)(=O)NCCCNC(=O)OCc2ccccc2)cc1	/	/	-2
CC(C)N1CN(c2ccccc2)C(=S)N(c2ccccc2)C1	-5	108	-1
COc1cc(/C=C(\C#N)C(=O)NCC2CCCO2)ccc1OCC(N)=O (stereo not drawn)	95*	337	2
CCOC(=O)NN1C(=O)c2ccccc2NC12CCCC2	-4	531	-1
O=C(NCSc1ccncn1)c1ccccc1	99*	748	-2
COc1cccc(NC(=S)Nc2ccc(F)cc2)c1	45	156	1
Cc1ccc(O)c(N=Cc2cc(Cc3ccccc3)cc([N+](=O)[O-])c2O)c1	/	/	2
SMILES	ALR inh	T cell HTS	N-glyco inh
O=C(O)c1ccccc1NC1CCCCC1NS(=O)(=O)c1ccccc1 (stereo not drawn)	/	/	-1
CN1CCN(C(CNC(=O)c2ccc(Br)o2)c2ccc(F)cc2)CC1 (stereo not drawn)	-2	635	-1
CSc1ccc2c(c1)N(CCC1CCCCN1C)c1ccccc1S2 (stereo not drawn)	99*	88	7
O=C(c1cccs1)N1CCN=C1SCc1ccc(Cl)cc1	?	698	-1
COc1ccc([N+](=O)[O-])cc1NC1C2CC3CC(C2)CC1C3 (stereo not drawn)	-1	635	0
CC(CSc1nc2ccccc2s1)Cn1c(N2CCCC2)nc2c1c(=O)[nH]c(=O)n2C (stereo not drawn)	98*	250	-1
CCN(c1ccc(C)c(C)c1)S(=O)(=O)c1ccc2c(c1)CCN2C(=O)CCC(=O)O	99*	266	3
CCOC(=O)C1=CN(C(C)C)CCC1=O	/	/	0
C[C@@H]1CN([C@H](C)CO)C(=O)CCCn2nncc2CO[C@H]1CN(C)Cc1cccc2c1OCCCO2	/	/	3
C/C(=N\NC(=O)c1ccc(Br)o1)c1cc2c(cc1NC(=O)CCC(=O)O)OCO2	-7	0.0*	3
O=C(c1cc(-c2ccc3c(c2)OCO3)on1)N1CCN(c2ccc(F)cc2)CC1	/	347	0
O=C(N/N=C/c1ccc(OCc2ccccc2)cc1)c1cccs1	-16	78*	1
Nc1ccc(-c2nc3cc(N)ccc3o2)cc1	93*	305	-10
O=C(O)c1c(C(=O)O)c(-c2ccc(Cl)c(Cl)c2)n2c1CSC2	97*	936	0
c1cn2c(NC3CCCC3)c(-c3ccc(N4CCOCC4)cc3)nc2cn1	99*	410	-4
